Where a SMILES comes first, the peptide text is derived from it. Where no end group is shown, it is not given here. The star is where a group is joined. Myristoyl = CCCCCCCCCCCCCC(=O)*
Columns and labels:
PKCη = PKCη (Homo sapiens, UniProt P24723); test: In vitro kinase assay, immunoprecipitated PKC, MBP substrate, γ-[32P]ATP; type: biochemical; conditions: for inhibition of kinase activity of PKCη: even at 10 μΜ peptide, MBP substrate
Procedure, shortened: (§1)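 Novel PKC isoforms were HA-tagged, expressed in HEK-293T and pulled down with anti-HA beads (100 μg lysate). Reaction 30 min at 32 °C; 32P-MBP read by autoradiography and normalized via HA/MBP immunoblots. Means of three independent experiments.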

PKCδ = PKCδ (Homo sapiens, UniProt Q05655); test: as above; type: biochemical
Procedure, shortened: as §1

PKCθ = PKCθ (Homo sapiens, UniProt Q04759); test: as above; type: biochemical
Procedure, shortened: as §1

PKCε = target: T1, PKCε (Homo sapiens, UniProt Q02156); test: as above; type: biochemical
T1 sequence (Q02156 1-737): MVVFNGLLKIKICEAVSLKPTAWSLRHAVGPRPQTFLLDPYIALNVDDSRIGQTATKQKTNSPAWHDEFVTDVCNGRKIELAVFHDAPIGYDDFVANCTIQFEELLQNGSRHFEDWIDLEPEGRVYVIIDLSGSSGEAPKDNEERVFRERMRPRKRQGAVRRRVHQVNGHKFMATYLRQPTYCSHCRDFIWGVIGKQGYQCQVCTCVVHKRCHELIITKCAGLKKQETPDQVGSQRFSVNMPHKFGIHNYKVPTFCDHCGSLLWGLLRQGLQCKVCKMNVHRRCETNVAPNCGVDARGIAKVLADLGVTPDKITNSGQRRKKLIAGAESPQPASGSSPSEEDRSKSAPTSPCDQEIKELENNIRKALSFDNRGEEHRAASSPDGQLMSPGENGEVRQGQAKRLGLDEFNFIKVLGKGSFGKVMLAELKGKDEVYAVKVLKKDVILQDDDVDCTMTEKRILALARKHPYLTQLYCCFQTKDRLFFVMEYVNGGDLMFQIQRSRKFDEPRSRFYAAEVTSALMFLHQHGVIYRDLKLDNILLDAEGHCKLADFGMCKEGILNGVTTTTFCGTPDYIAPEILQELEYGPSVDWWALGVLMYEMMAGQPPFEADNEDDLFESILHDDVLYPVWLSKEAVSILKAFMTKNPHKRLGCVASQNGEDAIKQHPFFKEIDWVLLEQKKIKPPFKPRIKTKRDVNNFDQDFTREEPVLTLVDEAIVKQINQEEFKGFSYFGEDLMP
Procedure, shortened: as §1

PKC-α = test: In vitro kinase assay, immunoprecipitated PKC, MBP substrate, γ-[32P]ATP; type: biochemical; conditions: PMA and CaCl2
Procedure, shortened: (§2)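 HA-tagged classical PKC was overexpressed in HEK-293T, and lysate (100 μg) was immunoprecipitated with immobilized anti-HA. Incubated 30 min, 32 °C. 32P-MBP detected by SDS-PAGE/autoradiography; HA and MBP then immunoblotted and band signals quantified.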

PKC-γ = test: as above; type: biochemical; conditions: PMA and CaCl2
Procedure, shortened: as §2

PKC-ζ = test: In vitro kinase assay, immunoprecipitated PKC, MBP substrate, γ-[32P]ATP; type: biochemical
Procedure, shortened: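 Atypical isoform, HA-tagged and overexpressed in HEK-293T; anti-HA immunoprecipitate from 100 μg lysate. Autoradiography of 32P-MBP after SDS-PAGE, with anti-HA and anti-MBP immunoblots for quantification.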

[1] = test system: MCF-7 breast cancer cells; test: Cell viability; type: cell-based, human; conditions: XTT; peptide concentration 10 μM; three independent experiments
Procedure, shortened: (§3)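 Cells seeded at 5 × 10^3/well and grown 16 to 24 h. N-terminally myristoylated peptides were added in serum-free medium for 4 h, then serum was replenished for 24 h. XTT absorbance was read and converted to cell number with a per-line standard curve (1.25 to 20 × 10^3 cells plated, assayed after 24 h). At least three repeats, each in triplicate.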

[2] = test system: MDA-MB-231 breast cancer cells; test: Cell viability; type: cell-based, human; conditions: XTT; peptide concentration 10 μM; three independent experiments
Procedure, shortened: as §3

[3] = test system: U251 MG glioblastoma cancer cells; test: Cell viability; type: cell-based, human; conditions: XTT; peptide concentration 10 μM; three independent experiments
Procedure, shortened: as §3

[4] = test system: nontransformed MCF10A cells; test: Cell viability; type: cell-based, human; conditions: XTT; peptide concentration 10 μM; three independent experiments
Procedure, shortened: as §3

MCF-7 cells [5] = test: Cell death with etoposide-induced DNA damage; type: cell-based, human; conditions: uPEP2 2 μM followed by etoposide 50 μM for 48 h, means of at least three experiments
MCF-7 cells [6] = test: Western blot of DNA damage response markers and PKC-η after etoposide; type: cell-based, human; conditions: peptide 2 μM, etoposide 50 μM
Procedure, shortened: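 MCF-7 treated with peptides (2 μM), then etoposide (50 μM). Lysed 30 min after etoposide addition, then Western blot with specific antibodies for phospho-γ-H2AX, Chk1, Chk2, ATM and ATR; Hsp90 and β-actin as loading controls. A non-myristoylated, cell-impermeant peptide served as control. Three independent experiments.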

[7] = test system: PKC-η (Ser675, Thr655) in MCF-7 cells; test: Western blot of PKC-η priming-site phosphorylation; type: cell-based, human; conditions: peptide 10 μM for 4 h, with/without MG132 10 μM, immunoblot
MDA-MB-231 tumors [8] = test: MDA-MB-231 orthotopic breast cancer xenograft in NSG mice; type: in vivo
MDA-MB-231 tumors [9] = test: MDA-MB-231 orthotopic breast cancer xenograft in NOD-SCID mice; type: in vivo; conditions: 10 mg/kg intratumor on alternate days; four mice
Procedure, shortened: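 Female 6–8-wk-old NOD-SCID mice received 4 × 10^6 MDA-MB-231-Luc cells in 100 μL PBS into the mammary fat pad. At ~100 mm3, mice were randomized to PBS, a non-myristoylated control peptide, or test peptide (10 mg/kg), given intratumorally on alternate days. Caliper measurements three times weekly; V = (W2 × L)/2. Endpoint at ~2,000 mm3.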

PKC-η = test: Kinase assay with the peptide as substrate; type: biochemical; conditions: γ-ATP
PKC-ε = test: Kinase assay with the peptide as substrate; type: biochemical; conditions: γ-ATP

PKCη, sequence (P24723 whole entry, canonical isoform): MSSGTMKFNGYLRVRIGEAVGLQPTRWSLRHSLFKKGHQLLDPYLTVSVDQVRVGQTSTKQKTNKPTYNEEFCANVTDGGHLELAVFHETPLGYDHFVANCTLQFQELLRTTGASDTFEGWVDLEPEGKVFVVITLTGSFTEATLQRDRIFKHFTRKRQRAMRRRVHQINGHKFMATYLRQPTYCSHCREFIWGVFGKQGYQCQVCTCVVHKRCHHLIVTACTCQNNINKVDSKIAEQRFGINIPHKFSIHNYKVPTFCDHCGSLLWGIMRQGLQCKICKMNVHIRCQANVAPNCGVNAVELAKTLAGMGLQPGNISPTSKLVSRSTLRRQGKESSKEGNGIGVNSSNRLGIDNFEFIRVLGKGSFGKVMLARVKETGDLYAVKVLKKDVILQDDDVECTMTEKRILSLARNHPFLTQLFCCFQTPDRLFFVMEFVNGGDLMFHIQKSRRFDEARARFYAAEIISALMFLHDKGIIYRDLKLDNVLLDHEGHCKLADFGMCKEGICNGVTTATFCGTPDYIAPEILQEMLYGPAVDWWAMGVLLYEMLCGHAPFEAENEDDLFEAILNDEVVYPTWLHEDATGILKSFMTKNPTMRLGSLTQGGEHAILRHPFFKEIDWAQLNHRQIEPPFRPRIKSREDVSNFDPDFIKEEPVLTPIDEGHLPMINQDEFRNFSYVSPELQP
PKCδ, sequence (Q05655 whole entry): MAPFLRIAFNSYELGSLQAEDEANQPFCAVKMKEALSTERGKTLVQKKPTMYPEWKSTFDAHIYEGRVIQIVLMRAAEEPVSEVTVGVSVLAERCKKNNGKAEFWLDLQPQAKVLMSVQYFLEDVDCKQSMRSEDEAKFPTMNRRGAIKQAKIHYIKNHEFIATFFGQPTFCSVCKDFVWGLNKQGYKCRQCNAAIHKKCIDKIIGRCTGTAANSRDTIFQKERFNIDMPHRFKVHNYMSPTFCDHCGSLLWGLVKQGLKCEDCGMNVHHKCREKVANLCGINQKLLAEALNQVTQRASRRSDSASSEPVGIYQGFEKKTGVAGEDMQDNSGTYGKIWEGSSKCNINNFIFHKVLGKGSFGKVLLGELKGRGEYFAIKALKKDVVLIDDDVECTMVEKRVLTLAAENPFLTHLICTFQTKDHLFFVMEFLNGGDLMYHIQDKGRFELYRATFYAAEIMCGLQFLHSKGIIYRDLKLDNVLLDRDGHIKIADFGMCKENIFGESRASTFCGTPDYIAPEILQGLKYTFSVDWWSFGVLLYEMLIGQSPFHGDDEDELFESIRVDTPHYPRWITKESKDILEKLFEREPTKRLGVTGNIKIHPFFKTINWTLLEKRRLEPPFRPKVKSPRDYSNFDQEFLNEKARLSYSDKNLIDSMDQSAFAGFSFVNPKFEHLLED
PKCθ, sequence (Q04759 whole entry): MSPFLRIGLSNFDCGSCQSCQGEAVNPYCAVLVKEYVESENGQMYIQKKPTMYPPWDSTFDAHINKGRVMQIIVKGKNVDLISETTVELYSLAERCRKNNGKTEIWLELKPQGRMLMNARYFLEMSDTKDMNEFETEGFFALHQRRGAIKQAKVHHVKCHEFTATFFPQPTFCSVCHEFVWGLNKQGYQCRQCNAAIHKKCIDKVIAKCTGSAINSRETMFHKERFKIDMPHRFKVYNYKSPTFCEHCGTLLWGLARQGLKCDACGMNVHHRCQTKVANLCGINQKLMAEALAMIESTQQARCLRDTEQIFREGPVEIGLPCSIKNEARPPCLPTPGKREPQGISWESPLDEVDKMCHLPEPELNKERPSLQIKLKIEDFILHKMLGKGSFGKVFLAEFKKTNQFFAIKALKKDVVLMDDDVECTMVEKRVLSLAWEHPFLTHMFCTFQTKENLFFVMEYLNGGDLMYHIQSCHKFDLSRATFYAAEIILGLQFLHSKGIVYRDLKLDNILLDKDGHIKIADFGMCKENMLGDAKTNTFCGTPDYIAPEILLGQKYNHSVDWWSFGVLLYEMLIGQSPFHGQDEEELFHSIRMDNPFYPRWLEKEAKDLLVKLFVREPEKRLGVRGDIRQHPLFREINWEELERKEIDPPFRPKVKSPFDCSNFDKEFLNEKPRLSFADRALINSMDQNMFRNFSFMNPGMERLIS

Question: Which IC50 (PKCη) does the source give for `CCCCCCCCCCCCCC(=O)N[C@@H](CCSC)C(=O)N[C@@H](C)C(=O)N[C@@H](CO)C(=O)N[C@@H](CCCNC(=N)N)C(=O)NCC(=O)N[C@@H](C)C(=O)N[C@@H](CC(C)C)C(=O)N[C@@H](CCCNC(=N)N)C(=O)N[C@@H](CCCNC(=N)N)C(=O)N[C@@H](CS)C(=O)N[C@@H](CC(C)C)C(=O)N[C@@H](CO)C(=O)N1CCC[C@H]1C(=O)NCC(=O)N[C@@H](CC(C)C)C(=O)N1CCC[C@H]1C(=O)N[C@@H](CCCNC(=N)N)C(=O)N[C@@H](CC(C)C)C(=O)N[C@@H](CC(C)C)C(=O)N[C@@H](Cc1c[nH]cn1)C(=O)N[C@@H](CC(C)C)C(=O)N[C@@H](CO)C(=O)N[C@@H](CCCNC(=N)N)C(=O)NCC(=O)N[C@@H](CC(C)C)C(=O)N[C@@H](C)C(N)=O` [uPEP2] (Myristoyl-MASRGALRRCLSPGLPRLLHLSRGLA-NH2) here?
Answer: ~2000 nM

Question: And the IC50 (PKCδ)?
Answer: ~2000 nM

Question: What about the IC50 (PKCθ) of the same molecule?
Answer: ~2000 nM

Question: What about the IC50 (PKCε) of the same molecule?
Answer: ~2000 nM

Question: And the “effect on kinase activity of PKC-α (classical)” value (PKC-α)?
Answer: did not affect

Question: And the “effect on kinase activity of PKC-γ (classical)” value (PKC-γ)?
Answer: did not affect

Question: And the “effect on kinase activity of PKC-ζ (atypical)” value (PKC-ζ)?
Answer: did not affect

Question: And the “cell viability of MCF-7” value [1]?
Answer: reduces cell viability

Question: And the “cell viability of MDA-MB-231” value [2]?
Answer: reduces cell viability

Question: And the “cell viability of U251 MG” value [3]?
Answer: reduces cell viability

Question: What about the “cell viability of MCF10A” value [4] of the same molecule?
Answer: did not affect

Question: And the “cell death in the presence of both agents (uPEP2 and etoposide)” value (MCF-7 cells [5])?
Answer: 95 to 100%

Question: What about the “PKC-η protein in etoposide-treated cells” value (MCF-7 cells [6]) of the same molecule?
Answer: enhanced degradation

Question: And the “etoposide-promoted phosphorylation of ATM, ATR, Chk1 and Chk2” value (MCF-7 cells [6]; lysis 30 min after etoposide)?
Answer: markedly decreased

Question: And the “phosphorylation of γ-H2AX upon etoposide” value (MCF-7 cells [6]; lysis 30 min after etoposide)?
Answer: markedly increased

Question: What about the “phosphorylation of PKC-η priming sites Ser675 and Thr655” value [7] of the same molecule?
Answer: diminished

Question: What about the “breast tumor mass, NSG mice” value (MDA-MB-231 tumors [8]; 10 mg/kg intratumor on alternate days, five animals/group) of the same molecule?
Answer: significantly attenuates

Question: And the “growth (volume) of MDA-MB-231 tumors in NSG mice” value (MDA-MB-231 tumors [8]; 10 mg/kg intratumor on alternate days, five mice/group)?
Answer: inhibited the growth

Question: And the “expression levels of classical PKC-α, PKC-γ and atypical PKC-ζ in tumors” value (MDA-MB-231 tumors [8]; immunoblot of tumor extracts)?
Answer: not affected

Question: What about the “protein levels of novel PKC-η and PKC-ε in tumors” value (MDA-MB-231 tumors [8]; immunoblot of tumor extracts, NSG and NOD-SCID mice) of the same molecule?
Answer: lower protein levels

Question: What about the “phosphorylation of PKC substrates in tumors” value (MDA-MB-231 tumors [8]; phospho-(Ser) PKC substrate antibody, tumors grown in NSG or NOD-SCID mice) of the same molecule?
Answer: lower

Question: What about the “apoptosis in tumors (TUNEL assay)” value (MDA-MB-231 tumors [8]; tumor tissue slides at end of experiment) of the same molecule?
Answer: increased apoptosis

Question: What about the “growth (volume) of MDA-MB-231 tumors in NOD-SCID mice” value (MDA-MB-231 tumors [9]) of the same molecule?
Answer: inhibited the growth

Question: For “Myr-MASRGS/TLRRCLSPGLPRLLHLSRGLA [uPEP2[A6S]]”, which “phosphorylation of the peptide as substrate of PKC-η” value (PKC-η) is on record?
Answer: excellent substrate

Question: What about the “phosphorylation of the peptide as substrate of PKC-ε” value (PKC-ε) of the same molecule?
Answer: excellent substrate

Question: For “Myristoyl-CLSPGLPRLLHLSRGLA [uPEP2(10–26)]”, which “inhibition of kinase activity of PKCη” value (PKCη) is on record?
Answer: weak inhibitory effects

Question: Which “cell viability of MDA-MB-231” value [2] does the source give for “Myristoyl-MASRGALRRCLSPGLPR [uPEP2(1–17)]” here?
Answer: partial inhibition

Question: Myristoyl-MLLHLSRGLA [uPEP2(18–26)] was tested. Which “cell viability of MCF-7” value [1] did it give?
Answer: less effective

Question: And the “cell viability of MDA-MB-231” value [2]?
Answer: less effective

Question: What about the “cell viability of U251 MG” value [3] of the same molecule?
Answer: less effective

Question: Which results are given for “Myristoyl-TRKRQRAMRRVHQING [η-PS, reference compound]”?
Answer: inhibition of kinase activity of PKCη (PKCη): weak inhibitory effects; cell viability of MCF-7 [1]: less effective; cell viability of MDA-MB-231 [2]: less effective; cell viability of U251 MG [3]: less effective

Reference: article PMC8501901 (Proceedings of the National Academy of Sciences of the …, 2021)
